Data on 26 molecules can be found in ChEMBL document CHEMBL1221223, “Identification of a chemical probe for NAADP by virtual screening” (Nat Chem Biol, 2009).

Assay [1] relates to Lytechinus pictus. In words: (§1) Antagonistic activity at NAADP receptor in sea urchin egg homogenate assessed as inhibition of NAADP-mediated Ca2+ release using Fluo-3 staining based fluorimetric assay relative to control. It is filed as functional, tissue-based.
The test system of assay [2] is Lytechinus pictus. In words: Inhibition of cyclic ADP-ribose-induced Ca2+ release in sea urchin Egg homogenate at 100 uM using Fluo-3 staining based fluorimetric assay relative to control; values are per cent of control.
For assay [3], the species on record is Mus musculus. The experiment in a line: Binding affinity to NAADP receptor in CD1 mouse pancreatic beta cells assessed as fluorescent labeling of receptor at 60 nM after 30 mins by confocal microscopy. In outline:
(§2)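 Mouse pancreatic beta cells imaged by confocal microscopy, compound excited at 355 nm with emission 415±30 nm. LysoTracker Red (50 nM, 20-40 min; excitation 568 nm, emission >590 nm) used as comparison. Pretreatment with bafilomycin A1 (3 μM, 15 min) or NAADP-acetoxymethyl ester (60 nM, 30 min).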

In assay [4] the test system is Lytechinus pictus. In words: Displacement of [32P]NAADP from NAADP receptor in sea urchin egg homogenate after 5 days. It counts as tissue-based. In outline: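 Homogenate pre-incubated 10 min with compound (10 μM) or NAADP (10 nM), then [32P]NAADP added. Samples filtered at time points up to 5 days; dissociation read as recovery of [32P]NAADP binding (100% ≈ 1,500 cpm).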

Assay [5] concerns Lytechinus pictus. The experiment in a line: Antagonistic activity at NAADP receptor in sea urchin egg homogenate assessed as inhibition of NAADP-mediated Ca2+ release at 100 uM using Fluo-3 staining based fluorimetric assay relative to control; values are per cent of control.
For assay [6], the species on record is Mus musculus. In words: Binding affinity to NAADP receptor in CD1 mouse pancreatic beta cells assessed as fluorescent labeling of receptor at 60 nM after 30 mins in presence of V-type proton pump inhibitor bafilomycin A1 by confocal microscopy. In outline:
as §2

Assay [7] is filed under the species Mus musculus. The experiment in a line: Inhibition of L-type calcium channel in CD1 mouse pancreatic islets at 100 uM in presence of glucose diazoxide and KCl. In outline:
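Mouse islets in glucose (10 mM) and diazoxide (100 μM), depolarized with KCl (45 mM) with or without compound (100 μM). Ca2+ transient monitored with fura-PE3.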

Assay [8] is described as follows: Displacement of [32P]NAADP from Egg-binding protein in sea urchin egg homogenate at 6 uM after 10 mins. It counts as tissue-based, Lytechinus pictus. In outline: (§3)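 Sea urchin egg homogenate in intracellular-like buffer. Compound in DMSO (final 1% v/v) pre-incubated 10 min at 25°C, then [32P]NAADP added to 0.3 nM. Incubated 30 min, then binding assessed by filtration; concentration range used for displacement curves.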

Assay [9] deals with Pancreatic islet. In words: (§4) Inhibition of glucose-induced Ca2+ increase in CD1 mouse pancreatic islets preincubated for 30 mins before glucose challenge. It counts as functional, cell-based. In outline:
(§5)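 Acutely isolated mouse islets loaded with fura-PE3 AM and held in 3 mM glucose. Compound pre-incubated 30 min, then 15 mM glucose added. First peak, oscillation amplitude and plateau measured; concentration-inhibition curve gives IC50.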

Assay [10] can be described thus: as §4. It is filed as functional, cell-based. The conditions noted are these: CD1, Pancreatic islet. In outline: as §5
For assay [11], the species on record is Mus musculus. The experiment in a line: Antagonistic activity at NAADP receptor in CD1 mouse pancreatic beta cells assessed as inhibition of NAADP-mediated Ca2+ increase at 125 uM by patch clamp method. It is filed as functional. In outline: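 Mouse pancreatic beta cells voltage-clamped with a patch pipette; NAADP delivered through the pipette (50 nM in text, 100 nM in legend). Compound pre-incubated in the bathing solution. Ca2+ increases read as Ca2+-dependent current traces, compared with and without compound in the bath.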

Assay [12] relates to Lytechinus pictus. In words: Inhibition of IP3-induced Ca2+ release in sea urchin Egg homogenate at 100 uM using Fluo-3 staining based fluorimetric assay relative to control; values are per cent of control.
Assay [13] can be described thus: as §1. It is filed as functional, tissue-based, Lytechinus pictus.
Assay [14] relates to Lytechinus pictus. In words: Antagonistic activity at NAADP receptor in intact sea urchin eggs assessed as Inhibition of NAADP mediated Ca2+ increase at 100 uM using Oregon Green 488-BAPTA Dextran staining based by laser scanning confocal microscopy. It is filed as functional. In outline: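 Intact Lytechinus pictus eggs on polylysine-coated coverslips in artificial seawater containing compound. Eggs microinjected with Oregon Green 488 BAPTA Dextran (10 μM). NAADP (100 μM in pipette) pressure-microinjected to 1% egg volume, delivering ~1 μM. Imaged by laser-scanning confocal microscopy, 488 nm excitation, emission 530±15 nm band-pass or 510 nm long-pass.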

The subject of assay [15] is Lytechinus pictus. In words: Noncompetitive inhibition of NAADP receptor in sea urchin egg homogenate assessed as inhibition of NAADP induced Ca2+ release using Fluo-3 staining based fluorimetric assay. It is filed as tissue-based.
Assay [16] deals with Pancreatic islet. The experiment in a line: Inhibition of glucose induced mitochondrial metabolism in CD1 mouse pancreatic islets assessed as NADH and NADPH levels by fluorescence method. It counts as functional, cell-based. In outline: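 Mouse islets pre-incubated 60 min at 37°C in 3 mM glucose. NAD(P)H fluorescence (360 nm excitation, >470 nm emission) expressed as percent of basal values within the same islet.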

A short description of assay [17]: Displacement of [32P]NAADP from NAADP receptor in sea urchin egg homogenate preincubated 10 mins before [32P]NAADP addition. It counts as tissue-based, Lytechinus pictus. In outline:
as §3

The structures appear in SMILES notation. Active and inactive are the calls of the source. The rule behind the calls is not given here.

For the molecule `Cc1ccc(-n2c(SCC(=O)N/N=C\c3cccc(Oc4ccccc4)c3)nnc2-c2ccc(Cl)cc2)cc1`, the inhibition result with Lytechinus pictus [1] was “inactive”.

Take `COc1ccccc1N(C)S(=O)(=O)c1ccc(C(=O)Nc2ccc(N(c3ccccc3)C(C)C)cc2)cc1`: in the assay with Lytechinus pictus [1], the inhibition entry is “Active”.

For `COc1ccc(S(=O)(=O)N2CCN([C@H](C)C(=O)Nc3ccccc3-c3ccccc3)CC2)cc1`, the inhibition result in the assay on Lytechinus pictus [1] was “inactive”.

As to `O=C(COC(=O)c1cccc(Oc2ccccc2)c1)COC(=O)c1cccc(Oc2ccccc2)c1`, the inhibition entry in the assay on Lytechinus pictus [1] is “inactive”.

`Cc1ccc(-c2cc(C(=O)NCC(C)(C)CNC(=O)c3cc(-c4ccc(C)o4)nc4ccccc34)c3ccccc3n2)o1`: the inhibition result in the assay with Lytechinus pictus [1] was “inactive”.

In the case of `CC(C)(c1ccccc1)c1ccc(OC[C@@H](O)CN[C@H](Cc2ccccc2)c2nc(-c3ccccc3)no2)cc1`, the inhibition entry in the assay on Lytechinus pictus [1] is “inactive”.

Consider `NC(=O)c1c(NC(=O)CN2CCN(S(=O)(=O)c3ccc4c(c3)OCCO4)CC2)sc2c1CCCC2`, for which, in the assay with Lytechinus pictus [1], the inhibition result is “inactive”.

Regarding `COc1cc2c(cc1OC)-c1cc(NCCN3CCN(C(=O)c4ccc(F)cc4)CC3)nc(=O)n1CC2`, the inhibition entry in the assay with Lytechinus pictus [1] was “inactive”.

Regarding `CCN1C(=O)c2ccccc2[C@H]1Nc1ccc(C(=O)N2CCN(C/C=C/c3ccccc3)CC2)cc1`, in the assay on Lytechinus pictus [1], the inhibition result was “inactive”.

For the molecule `COc1ccc(C2N[C@H](C(=O)O)Cc3c2[nH]c2ccccc32)cc1CN1CCN(c2ccccc2F)CC1` (some centres not stated), the level, % of control amounted to 101% in the assay with Lytechinus pictus [2] and 87% in the assay with Lytechinus pictus [12]. Moreover, the result in the assay listed under Mus musculus [3] and in the assay filed under Mus musculus [6] was Active. Moreover, the inhibition result with Lytechinus pictus [4], in the assay filed under Mus musculus [11], in the assay with Lytechinus pictus [14] and with Lytechinus pictus [15] was “Active” throughout. In the assay on Lytechinus pictus [5], the residual activity turned out to be 5.4%. The inhibition entry in the assay listed under Mus musculus [7] and with Pancreatic islet [16] was “inactive” in each case. Further, the Ki (commonly the dissociation constant of the complex between target and ligand, obtained from inhibition or displacement) in [8] was 6000 nM. In addition, the inhibition result in the assay on Pancreatic islet [9] is “Dose-dependent effect”. The figures for the IC50 in [10] and in assay [13] were 3000 nM and 2000 nM, respectively.

Turning to `CC(C)N(CCCNC(=O)c1ccc2c(c1)N(Cc1c(F)cccc1Cl)C(=O)CS2)Cc1ccccc1`, in the assay on Lytechinus pictus [1], the inhibition entry was “Active”.

Consider `CS(=O)(=O)N(Cc1ccccc1)c1ccc(C(=O)N/N=C/c2cccc(Oc3ccccc3)c2)cc1`, for which the inhibition result in the assay on Lytechinus pictus [1] was “inactive”.

`COc1ccc([C@@H]2N[C@H](C(=O)O)Cc3c2[nH]c2ccccc32)cc1CN1CCN(c2ccccc2F)CC1`: the half-maximal inhibitory concentration (IC50) (usually the concentration needed to halve the response being measured) came to 15000 nM in [17] and 800 nM in assay [13].

Turning to `O=C(COc1ccccc1-c1ccccc1)N1CCN(S(=O)(=O)c2ccc3c(c2)OCCO3)CC1`, in the assay on Lytechinus pictus [1], the inhibition entry was “inactive”.

Consider `FC(F)(F)c1cccc(N2CCN(Cn3nc(COc4ccccc4)n(-c4ccccc4)c3=S)CC2)c1`, for which the inhibition entry with Lytechinus pictus [1] is “Toxic”.

Turning to `COc1ccc([C@H]2N[C@H](C(=O)O)Cc3c2[nH]c2ccccc32)cc1CN1CCN(c2ccccc2F)CC1`, the IC50 was determined as 0.4 nM in assay [17] and 6 nM in assay [13].

For the molecule `COc1ccc2[nH]c(C(=O)O)c(CCNC(=O)CO/N=C3/C=C[C@@]4(C)C(=C3)CC[C@@H]3[C@H]4CC[C@]4(C)[C@H]3CC[C@]4(C)O)c2c1`, in the assay on Lytechinus pictus [1], the inhibition entry is “Toxic”.

As to `CN1C(=O)/C(=C/c2ccccc2F)Sc2ccc(C(=O)N3CCN(Cc4ccc5c(c4)OCO5)CC3)cc21`, the inhibition result with Lytechinus pictus [1] was “inactive”.

Take `C=C1NN(c2nc(-c3cccc([N+](=O)[O-])c3)cs2)C(=O)/C1=N/Nc1ccc(Cl)cc1C(=O)c1ccccc1`: the inhibition result in the assay on Lytechinus pictus [1] was “Insoluble”.

For `CCC(=O)N1N=C(c2ccc(C3=NN(C(=O)CC)[C@H](c4cccc(OC)c4OC)C3)cc2)C[C@H]1c1cccc(OC)c1OC`, the inhibition result with Lytechinus pictus [1] is recorded as “Insoluble”.

For `CN1C(=O)/C(=C/c2ccccc2Cl)Sc2ccc(C(=O)N3CCN(Cc4ccc5c(c4)OCO5)CC3)cc21`, the inhibition result in the assay on Lytechinus pictus [1] was “inactive”.

As for `CCN(CC)CCOC(=O)c1ccc(NC(=O)c2cc(-c3cccc4ccccc34)nc3ccccc23)cc1`, the inhibition result with Lytechinus pictus [1] is “inactive”.

Regarding `C[C@@H]1CCc2c(sc(NC(=O)CN3CCN(S(=O)(=O)c4ccc5c(c4)OCCO5)CC3)c2C#N)C1`, the inhibition result in the assay with Lytechinus pictus [1] was “inactive”.

As for `CCn1c2ccccc2c2cc(NC(=O)CN3CCN(S(=O)(=O)c4cc(Cl)ccc4Cl)CC3)ccc21`, in the assay with Lytechinus pictus [1], the inhibition entry is “inactive”.

With `COc1ccc(C(=O)OCC(=O)c2ccc3c(c2)-c2ccccc2C3)cc1S(=O)(=O)N1CCCc2ccccc21`, the inhibition entry with Lytechinus pictus [1] was “Active”.

Take `CCn1c2ccccc2c2cc(NC(=O)CN3CCN(S(=O)(=O)c4ccc(OC)cc4)CC3)ccc21`: in the assay on Lytechinus pictus [1], the inhibition result is “inactive”.
